CXCR6 block = CXCR6 (human) receptor inhibition. O00574. CHO-K1 PathHunter CXCR6 beta-arrestin, luminescence. inhibition, % at 20 µM. 360,000 compounds, 0.36% hits; in the data active = inhibition above about 34%, passing the limit was not always enough;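 note: antagonist mode with CXCL16 agonist at 10 nM final; 0% = 10 nM CXCL16 with DMSO and 100% = unstimulated wells without agonist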
Target sequence (O00574 whole entry, looked up): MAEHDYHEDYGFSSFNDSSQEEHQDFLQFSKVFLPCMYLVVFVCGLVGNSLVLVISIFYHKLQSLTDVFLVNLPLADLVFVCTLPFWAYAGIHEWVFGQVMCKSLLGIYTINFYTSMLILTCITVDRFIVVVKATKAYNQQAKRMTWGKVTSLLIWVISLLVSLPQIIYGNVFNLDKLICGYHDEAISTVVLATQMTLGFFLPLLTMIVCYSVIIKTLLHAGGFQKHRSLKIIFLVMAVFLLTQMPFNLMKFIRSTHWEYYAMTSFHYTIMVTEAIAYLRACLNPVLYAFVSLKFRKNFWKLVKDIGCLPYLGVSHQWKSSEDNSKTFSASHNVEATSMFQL
APJ agonist = activates the human apelin receptor APJ; CHO-K1 APJ PathHunter beta-arrestin, luminescence; 0% DMSO wells, 100% apelin; AID 2520; P35414; activation, % at 20 µM; 330,000 compounds, 0.11% hits;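 active = activation more than six SD over the plate average, tested at 20 µM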;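 note: 0% = DMSO alone and 100% = apelin-13 at 10 nM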
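system = engineered CHO-K1 APJ arrestin reporter cells | input = 1000 cells per well | timing = overnight seeding, 90 min compound at 25 °C, 1 h detection | measured by = enzyme-fragment complementation luminescence | read-out = beta-arrestin recruitment to APJ as agonist activity, luminescent signal | control set = negative DMSO alone, positive Apelin-13 at 10 nM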
CCR6 antag = CCR6 (human) receptor antagonism. P51684. CHO-K1 CCR6 PathHunter beta-arrestin, luminescence, CCL20-stimulated. inhibition, % at 20 µM. 340,000 compounds, 0.49% hits;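 active = compounds whose inhibition of the agonist-driven luminescence signal at 20 µM reaches about 50%, limit read from the data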;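 note: cells stimulated with CCL20 at 14 nM final; plate controls were DMSO with CCL20 for no effect and DMSO without agonist for full effect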
APJ antagonist = antagonists of human APJ apelin receptor; CHO-K1 APJ beta-arrestin complementation, luminescence; inhibition, % at 20 µM; 330,000 compounds, 0.32% hits;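 active = inhibition above about 40% at 20 µM, limit read from the data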;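 note: cells challenged with 10 nM apelin-13 agonist together with compound; plate controls were apelin-13 plus DMSO wells for no effect and DMSO wells lacking apelin-13 for full effect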
EBI2 antag = antagonists of human EBI2 receptor. 360,000 compounds, 0.81% hits. inhibition, % at 5 µM. EBI2 beta-arrestin recruitment, luminescence, 7a,25-OHC stimulated; in the data active = inhibition above about 38%;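 note: enzyme fragment complementation signal reports receptor beta-arrestin coupling in cells; 0% = agonist plus DMSO wells and 100% = wells without agonist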
* = called active by the depositor; / = no result shown; ! = not active in a repeat. An excerpt weighted towards active compounds, which were near 1.5% of everything screened.

SMILES	CXCR6 block	APJ agonist	CCR6 antag	APJ antagonist	EBI2 antag
Cc1ccc(S(=O)(=O)/N=C2\C=C(Nc3ccc(O)cc3)C(=O)c3ccccc32)cc1	30.5	-2.7	63.0*	25.7	-6.9
C=C(CN(C)C)C(=O)c1cc(C)ccc1C	96.4*	/	108.1*	/	2.1
COc1ccc(Cl)cc1S(=O)(=O)N1CCC(C(=O)N2CCOCC2)CC1	-1.2	-3.3	8.0	7.1	-6.5
CCN1/C(=C\C(=S)Nc2ccccc2)Sc2ccccc21	1.1	-3.0	17.6	18.8	11.4
CN(C)CCCNC(=O)c1ccccn1	10.9	-1.8	12.6	-3.4	-9.6
O=C(/C=C/c1cccc([N+](=O)[O-])c1)N1CCN(c2ccccn2)CC1	-4.5	2.1	-4.7	-0.1	38.5
O=c1c2ccccc2nc(/C=C/c2cc(Br)ccc2O)n1CCCO	-4.8	-2.3	9.5	3.7	22.1
O=C1Nc2ccccc2C1=Nc1ccc(Cl)cc1	33.3	/	64.9*	/	16.6
CSc1ncnc2c1ncn2CCCN(C)Cc1ccco1	1.9	/	/	/	-4.4
O=C(NC(=S)N1CCN(c2ccccc2)CC1)c1ccc(S(=O)(=O)N2CCOCC2)cc1	5.4	-3.4	7.8	-7.5	2.5
C#CCOCCOCCOCCNc1nc(N2CCN(C(=O)CCCCCCCCCCNC(=O)[C@H]([C@@H](C)CC)n3cc(CCCCN=C(N)N)nn3)CC2)nc(N2CCN(C(=O)CCCCCCCCCCNC(=O)[C@H]([C@@H](C)CC)n3cc(CCCCN=C(N)N)nn3)CC2)n1	/	70.8*	/	26.6	/
Fc1ccc(Oc2nc(-c3ccccc3)nnc2C(F)(F)F)cc1	29.9	-1.2	30.1	-1.7	-7.4
Cc1nc(N2CCN(C(=O)c3cnccn3)CC2)c2c3c(sc2n1)CC(C(C)(C)C)CC3 (stereo unspecified)	-2.2	1.3	3.4	-16.2	32.0
CCOC(=O)c1cnc(Nc2nc3ccccc3o2)nc1CSc1ncccn1	/	-6.1	4.5	38.4	/
Cc1ccc(S(=O)(=O)CCC(=O)Nc2cccc(S(=O)(=O)N3CCCCCC3)c2)cc1	0.0	-3.3	12.5	-2.7	-0.1
CC(C)(C)c1ccc(CN2N=Nc3ccccc3S2(=O)=O)cc1	49.1*	8.9	63.5*	32.7	7.1
Cc1c(Cl)cccc1NC(=O)CN1CCC(C(O)(c2ccccc2)c2ccccc2)CC1	6.3	-4.8	-26.2	-15.0	38.5*
CC(C)(C)C(=O)/C(=C\c1ccc([N+](=O)[O-])cc1)n1cncn1	/	-6.7	/	69.8*	/
C=CCc1cccc(/C=N/NC(=O)C(C)Nc2ccc(C)cc2)c1O (stereo unspecified)	-6.4	-1.1	29.3	9.9	40.9*
Cc1cccc(N2CCN(C(=O)c3cc4c(=O)n(C)c5ccccc5c4n3C)CC2)c1C	2.3	-2.0	5.8	6.9	26.9
CCCCn1nnnc1C(c1ccccc1)N1CCN(c2c(Cl)cncc2Cl)CC1 (stereo unspecified)	17.6	/	/	/	32.6
COc1ccc(F)cc1CN1CCN(C(=O)c2ccc(S(=O)(=O)N3CCCCCC3)cc2)CC1	-4.0	/	17.6	/	0.4
CC(CNC(=O)COC(=O)c1ccco1)c1ccccc1 (stereo unspecified)	-1.5	-0.6	11.8	-2.9	-4.9
Cc1cccc(NS(=O)(=O)c2ccc(NC(=O)CN(c3cc([N+](=O)[O-])ccc3C)S(C)(=O)=O)cc2)c1	-1.8	1.1	3.4	-0.1	85.5*
COC(=O)[C@@]1(Cc2ccc(F)cc2)[C@H]2C(CC(=O)C(=O)N3CCCC3)C(=O)C[C@H]2CN1C(=O)c1ccccc1 (stereo partly specified)	6.7	/	/	/	-11.8
SMILES	CXCR6 block	APJ agonist	CCR6 antag	APJ antagonist	EBI2 antag
N#CC(C#N)=C(N)/C(C#N)=C/c1cc(O)c(O)c(O)c1	54.7*	-7.4	70.5*	56.8*	8.1
CC(C)Oc1ccc(S(=O)(=O)N2CCOCC2)cc1NC(=O)c1cccc(S(=O)(=O)N2CCCC2)c1	7.8	/	13.1	/	-1.4
Cc1ccc(S(=O)(=O)N(CCC(=O)NCC(c2ccccc2)N(C)C)c2ccccc2)cc1 (stereo unspecified)	2.5	/	12.6	/	0.9
COc1cc(CNc2ncnc3c2ncn3[C@H]2CN(CCc3ccccc3)C[C@@H](CO)O2)cc(OC)c1OC	-4.3	/	/	/	-20.2
NNC(=S)NC1CC2CC1C1C=CCC21 (stereo unspecified)	24.3	-11.3	32.5	25.9	2.9
COc1ccccc1C(=O)NNC1=C(C(=O)C(F)(F)F)CCC1	44.3*	-2.9	59.4*	19.0	8.6
Cc1nc2ccccn2c1C(=O)/C=C/c1cccc([N+](=O)[O-])c1	2.6	-0.3	7.0	24.1	41.6*
O=[N+]([O-])c1cc(Cl)cc(/C=N/n2cnnc2)c1O	31.5*	1.2	36.2	4.4	12.1
